Test [1] in a line: Inhibitory concentration against KB/V-1 cells overexpress MDR1. Format: functional, cell-based. As to conditions: Homo sapiens. The method, boiled down: (§1)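 MTT microtiter tetrazolium assay. Cells exposed continuously for 4 days to varying drug concentrations, MTT read at the end of day 4. An untreated control ran in each assay. IC50 taken; each assay done at least twice in six replicate wells. Sources: RPMI 8402 human lymphoblasts and CPT-resistant CPT-K5; P388 mouse leukemia and CPT-resistant TOP1-deficient P388/CPT45; KB3-1 with KBV-1 (MDR1) and KBH5.0 (BCRP, selected stepwise against Hoechst 33342).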

Test [2] can be described thus: Inhibitory concentration against camptothecin-resistant variant of P388 cell line was determined. The class given is functional, cell-based, Mus musculus. The method, boiled down:
as §1

A further test deals with P388. The experiment in a line: Inhibitory concentration against P388 cell line in mouse leukemia was determine. The class given is functional, cell-based. The method, boiled down:
as §1

The test system of test [3] is RPMI 8402. The test is described as follows: Inhibitory concentration against lymphoblast RPMI 8402 cell line was determined. The class given is functional, cell-based. As to conditions: Homo sapiens. The method, boiled down:
as §1

Test [4] has as its system KB 3-1. The experiment in a line: Inhibitory concentration against KBH5.0 cells overexpress BCRP. The class given is functional, cell-based. As to conditions: Homo sapiens, KBH5.0 cell. The method, boiled down:
as §1

Test [5] concerns the target T1, DNA topoisomerase 1 (Homo sapiens) (UniProt P11387).
T1 sequence (whole entry): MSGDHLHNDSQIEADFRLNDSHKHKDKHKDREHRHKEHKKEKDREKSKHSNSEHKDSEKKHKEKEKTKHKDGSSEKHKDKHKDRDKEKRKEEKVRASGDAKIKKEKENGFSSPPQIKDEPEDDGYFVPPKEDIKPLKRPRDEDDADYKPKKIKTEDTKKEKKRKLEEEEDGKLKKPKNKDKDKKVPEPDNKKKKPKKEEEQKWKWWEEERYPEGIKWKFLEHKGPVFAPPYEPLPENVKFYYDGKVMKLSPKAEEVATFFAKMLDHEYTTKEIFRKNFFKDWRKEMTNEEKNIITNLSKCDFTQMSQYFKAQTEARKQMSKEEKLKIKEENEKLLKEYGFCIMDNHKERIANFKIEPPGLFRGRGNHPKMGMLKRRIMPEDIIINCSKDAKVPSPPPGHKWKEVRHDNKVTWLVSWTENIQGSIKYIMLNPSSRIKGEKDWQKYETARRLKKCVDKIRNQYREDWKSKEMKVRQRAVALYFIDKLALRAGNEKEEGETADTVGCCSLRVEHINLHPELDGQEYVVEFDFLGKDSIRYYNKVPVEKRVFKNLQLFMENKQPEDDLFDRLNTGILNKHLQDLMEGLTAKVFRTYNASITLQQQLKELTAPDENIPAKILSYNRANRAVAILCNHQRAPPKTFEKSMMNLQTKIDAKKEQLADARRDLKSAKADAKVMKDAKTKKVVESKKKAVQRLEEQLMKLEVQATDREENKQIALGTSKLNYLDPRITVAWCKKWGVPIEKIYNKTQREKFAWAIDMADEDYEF
The experiment in a line: Relative topoisomerase I-mediated plasmid DNA cleavage compared to topotecan. The class given is functional. The method, boiled down:
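Recombinant human topoisomerase I (T7-expressed in E. coli as a fusion protein). End-labeled plasmid YepG, CsCl-purified, incubated with drug and enzyme 30 min at 37 °C. Gel autoradiograms, typically 24 h exposure. Value is REC: concentration relative to topotecan (set at 1.0) that gives the same cleavage.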

The subject of test [6] is KB 3-1. The experiment in a line: Inhibitory concentration against KB3-1 cell line was determined. As to conditions: Homo sapiens. Format: functional, cell-based. The method, boiled down:
as §1

For test [7], the system named is RPMI 8402. The test is described as follows: Cytotoxicity against camptothecin-resistant RPMI 8402. The class given is functional, cell-based. As to conditions: Homo sapiens. The method, boiled down:
as §1

One may read the IC50 as the concentration needed to halve the response being measured. On to `COc1cc2c(=O)n(CCN(C)C(C)C)c3c4cc5c(cc4ncc3c2cc1OC)OCO5`, for which the IC50 in test [1] was found to be 3 nM; in test [2], 71 nM; in the test on P388, 6 nM; with RPMI 8402 [3] it was 8 nM; in the test with KB 3-1 [4], 4 nM; in the test with KB 3-1 [6], 3 nM. The same compound yielded a concentration for half-maximal inhibition (IC50) with RPMI 8402 [7] of 630 nM. In test [5], this compound came in with an Activity of 0.03.
